Published values pooled from the literature.
Protocols differ between the studies behind these lines.
Cell line: MDA-MB-231
Effect on: cell growth or viability

The IC50 of `COc1ccc(-c2nc3ccc(C)cc3[nH]2)cc1O` is reported as 55.1 µM (MTT; 48 h).
For `COc1cccc2c1C(=O)c1c(O)c3c(c(O)c1C2=O)C[C@@](O)(C(=O)CO)C[C@@H]3O[C@H]1C[C@H](N)[C@H](O)[C@H](C)O1`, the viability was 4.1% (MTT; 100 µM; 24 h).
`COc1ccc(/C=C\c2cc(OC)c(OC)c(OC)c2)cc1O` gave a CC50 of 0.0037 µM (imaging; 72 h).
For `Clc1ccc(-c2nc3ccccc3[nH]2)c(Cl)c1`, the IC50 was 52.2 µM (MTT; 48 h).
For `COc1cccc2c1C(=O)c1c(O)c3c(c(O)c1C2=O)C[C@@](O)(C(=O)CO)C[C@@H]3O[C@H]1C[C@H](N)[C@H](O)[C@H](C)O1`, the IC90 was greater than 20 µM (MTT; 48 h).
`COc1cc2c(cc1O)CCN(Cc1cccc([N+](=O)[O-])c1)C2` has a GI50 of greater than 100 µM (WST-1; 96 h).
For `CC(=O)O[C@H]1C(=O)[C@@]2(C)[C@H]([C@H](OC(=O)c3ccccc3)[C@]3(O)C[C@H](OC(=O)[C@H](O)[C@@H](NC(=O)c4ccccc4)c4ccccc4)C(C)=C1C3(C)C)[C@]1(OC(C)=O)CO[C@@H]1C[C@@H]2O`, the GI50 was 0.002 µM (WST-1; 96 h).
`C[C@]12CC[C@@H]3c4ccc(O)cc4CC[C@H]3[C@@H]1CC[C@@H]2O` has an EC90 of 40.1 µM (ATP luminescence; 72 h).
`C=CCn1c(-c2ccc(OC)c(OC)c2)nc2ccccc21` has an IC50 of 31.2 µM (MTT).
`CCOc1cc(CN2CCc3cc(OS(N)(=O)=O)c(OC)cc3C2)cc(OCC)c1OCC` gave a GI50 of 4.4 µM (WST-1; 96 h).
The IC50 of `Cc1ccc2nc(-c3ccc(F)cc3)[nH]c2c1` is reported as greater than 100 µM (MTT; 48 h).
`COc1cc2c(cc1OS(N)(=O)=O)CCN(Cc1cccc(OC)c1OC)C2` has a GI50 of 0.888 µM (WST-1; 96 h).
With `COc1cccc(-c2nc3ccc(C)cc3[nH]2)c1` the IC50 was 15.6 µM (MTT; 48 h).
`COc1cc2c(cc1OS(N)(=O)=O)CCN(Cc1cccc(OC(F)(F)F)c1)C2` has a GI50 of 2.29 µM (WST-1; 96 h).
For `CCOC(=O)C(C(C)=O)=C1Sc2nc3ccc(S(=O)(=O)N4CCCC4)cc3nc2S1`, the viability was 8.1% (MTT; 50 µM; 24 h).
`COc1cccc(-c2nc3ccccc3n2Cc2ccccc2)c1` has an IC50 of 43.3 µM (MTT).
With `COc1cc2c(cc1OS(N)(=O)=O)CCN(Cc1cccc(C#N)c1)C2` the GI50 was 4.7 µM (WST-1; 96 h).
With `CCOc1c(OC)cc(CN2CCc3cc(O)c(OC)cc3C2)cc1OC` the GI50 was 0.3 µM (WST-1; 96 h).
`O=[N+]([O-])c1ccc(-c2nc3ccccc3[nH]2)cc1` has an IC50 of 26.9 µM (MTT; 48 h).
The EC50 of `C[C@]12CCCN1CC1=NNC(=O)c3cc(F)cc4[nH]c2c1c34` is reported as roughly 9 µM (ATP luminescence; 7 days).
`CC/C(=C(\c1ccccc1)c1ccc(OCCN(C)C)cc1)c1ccccc1` gave an EC90 of 33.4 µM (ATP luminescence; 72 h).
`COc1cc2c(cc1OS(N)(=O)=O)CCN(Cc1cccc(C(C)=O)c1)C2` has a GI50 of 0.983 µM (WST-1; 96 h).
`O=C1CCCCC1=C1Sc2nc3ccc(S(=O)(=O)N4CCCC4)cc3nc2S1` gave a viability of 69.8% (MTT; 3.125 µM; 24 h).
`COc1cc2c(cc1OS(N)(=O)=O)CCN(Cc1cccc([N+](=O)[O-])c1)C2` gave a GI50 of 1.91 µM (WST-1; 96 h).
With `Cc1ccc2nc(-c3ccc(Cl)cc3)n(Cc3ccccc3Cl)c2c1` the IC50 was 74.2 µM (MTT).
With `COc1cc2c(cc1OS(N)(=O)=O)CCN(Cc1cccc(O)c1)C2` the GI50 was 41 µM (WST-1; 96 h).
`C[C@]1(c2nc3c(C(N)=O)cccc3[nH]2)CCCN1` has an EC50 of greater than 10 µM (ATP luminescence; 7 days).
The GI50 of `COc1cc2c(cc1O)CCN(Cc1cccc(OC)c1OC)C2` is reported as greater than 100 µM (WST-1; 96 h).
With `N#CC(C(=O)Nc1cccc(C(F)(F)F)c1)=C1Sc2nc3ccc(S(=O)(=O)N4CCCC4)cc3nc2S1` the viability was 12.9% (MTT; 100 µM; 24 h).
